Data from ChEMBL document CHEMBL1153117, “Synthesis of substituted aryloxy alkyl and aryloxy aryl alkyl imidazoles as antileishmanial agents” (Bioorg Med Chem Lett, 2010).
≈ marks a conversion by molar mass, not a printed value.

Assays:
[1] = test system: Leishmania donovani; experiment: Antileishmanial activity against Leishmania donovani promastigotes at 10 ug/mL; type: functional
How it was run: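 L. donovani promastigotes exposed in vitro to 10 µg/mL. Result expressed as percent inhibition.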

[2] = test system: Leishmania donovani; experiment: Antileishmanial activity against Leishmania donovani amastigotes; type: functional, organism-based
How it was run: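 Intracellular L. donovani amastigotes tested in vitro, with sodium stibogluconate, pentamidine and amphotericin B as controls. IC50 (µg/mL) was obtained by nonlinear regression of the concentration–response curve using the four-parameter Hill equation.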

[3] = Cytotoxicity against mouse J774A1 cells by MTT assay; type: cell-based, J774.A1
How it was run: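 Mouse macrophage line J-774-A-1 tested for cytotoxicity. Viability was read by MTT assay. CC50 (µg/mL) was estimated by the Huber and Koella method.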

[4] = (§1) Selectivity index, ratio of CC50 for mouse J774A1 cells to IC50 for Leishmania donovani amastigotes; type: functional, J774.A1
How it was run: (§2)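 Computed as CC50 in the J-774-A-1 macrophage MTT assay divided by anti-amastigote IC50. The IC50 came from a four-parameter Hill fit of the concentration–response curve.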

[5] = test system: Leishmania donovani; experiment: Antileishmanial activity against Leishmania donovani promastigotes; type: functional, organism-based
[6] = test system: Leishmania donovani; experiment: Antileishmanial activity against Leishmania donovani infected in hamster assessed inhibition of parasite growth at 8 mg/kg, iv for 5 days; type: functional; settings: 120 h
[7] = test system: Leishmania donovani; experiment: Antileishmanial activity against Leishmania donovani infected in hamster assessed inhibition of parasite growth at 50 mg/kg, ip for 10 days; type: functional; settings: 240 h, route intraperitoneal
How it was run: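 Hamster model (Mesocricetus auratus) infected with L. donovani. Dosed intraperitoneally at 50 mg/kg × 10. Read-out was percent inhibition of parasite growth.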

[8] = test system: Leishmania donovani; experiment: Antileishmanial activity against Leishmania donovani infected in hamster assessed inhibition of parasite growth at 40 mg/kg; type: functional
[9] = test system: J774.A1; experiment: as §1; type: functional; how it was run: as §2
[10] = test system: Leishmania donovani; experiment: Antileishmanial activity against Leishmania donovani infected in hamster assessed inhibition of parasite growth at 20 mg/kg; type: functional, organism-based; set-up: dose 20 mg/kg
[11] = Leishmania donovani, read-out: IC50

Compound	IC50 [2]	IC50 [2, 11] [µg/mL]	IC50 [5] [µg/mL]	inhibition at 10 µg/mL [1] [%]	CC50 [3] [µg/mL]	Ratio CC50/IC50 [4]	inhibition in vivo at 8 mg/kg [6] [%]	inhibition in vivo at 50 mg/kg [7] [%]	inhibition in vivo at 40 mg/kg [8] [%]	Ratio CC50/IC50 [9]	inhibition [10] [%]
O=[N+]([O-])c1ccc(OC(COc2ccccc2)Cn2ccnc2)c(F)c1 (stereo unspecified)	–	5.13 (≈ 14.4 µM)	–	98.2	29.6 (≈ 82.8 µM)	5.76	–	–	–	–	–
CC(CCn1ccnc1)Oc1ccc([N+](=O)[O-])cc1C(F)(F)F (stereo unspecified)	–	9.97 (≈ 30.3 µM)	–	100	7.73 (≈ 23.5 µM)	0.97	–	–	–	–	–
C[C@@H]1[C@H](O)[C@@H](C)/C=C/C=C/C=C/C=C/C=C/C=C/C=C/[C@H](O[C@@H]2O[C@H](C)[C@@H](O)[C@H](N)[C@@H]2O)C[C@@H]2O[C@](O)(C[C@@H](O)C[C@@H](O)[C@H](O)CC[C@@H](O)C[C@@H](O)CC(=O)O[C@H]1C)C[C@H](O)[C@H]2C(=O)O [AMPHOTERICIN B]	–	0.05 (≈ 0.0541 µM)	0.008 (≈ 0.00866 µM)	–	7.24 (≈ 7.83 µM)	144.8	92.2	–	–	–	–
O=[N+]([O-])c1ccccc1OC(Cn1ccnc1)c1ccccc1 (stereo unspecified)	–	2.25 (≈ 7.27 µM)	–	97.5	25.1 (≈ 81.3 µM)	11.17	–	–	–	–	–
C[C@@H](Cn1ccnc1)[C@@H](Oc1ccccc1[N+](=O)[O-])c1ccccc1 (relative stereo)	–	2.27 (≈ 6.73 µM)	–	95	22.1 (≈ 65.7 µM)	9.75	–	–	–	–	–
FC(F)(F)c1ccc(OC(COc2ccccc2)Cn2ccnc2)cc1 (stereo unspecified)	–	0.56 (≈ 1.55 µM)	–	100	17.9 (≈ 49.3 µM)	31.89	–	58	–	–	–
N=C(N)c1ccc(OCCCCCOc2ccc(C(=N)N)cc2)cc1 [PENTAMIDINE]	–	12.1 (≈ 35.6 µM)	–	–	–	–	–	–	92	–	–
C[C@@H](Cn1ccnc1)[C@@H](Oc1ccc(C(F)(F)F)cc1)c1ccccc1 (relative stereo)	–	1.85 (≈ 5.13 µM)	–	100	21.7 (≈ 60.3 µM)	11.75	–	–	–	–	–
O=[N+]([O-])c1ccccc1OC(COc1ccccc1)Cn1ccnc1 (stereo unspecified)	–	4.82 (≈ 14.2 µM)	–	95.5	36.2 (≈ 107 µM)	7.51	–	–	–	–	–
sodium stibogluconate	–	–	–	–	–	–	–	–	–	6.38	84.1
CC(CCn1ccnc1)Oc1ccc(C(F)(F)F)cc1 (stereo unspecified)	–	8.08 (≈ 28.4 µM)	–	100	7.5 (≈ 26.4 µM)	0.88	–	–	–	–	–
CC(CCn1ccnc1)Oc1ccccc1[N+](=O)[O-] (stereo unspecified)	–	8.43 (≈ 32.3 µM)	–	100	> 100	>11.86	–	–	–	–	–
CC(CCn1ccnc1)Oc1ccc([N+](=O)[O-])cc1F (stereo unspecified)	Not Active	–	–	100	15 (≈ 53.7 µM)	–	–	–	–	–	–

The next lines start with results.

IC50 [2]	IC50 [2, 11] [µg/mL]	IC50 [5] [µg/mL]	Compound	inhibition at 10 µg/mL [1] [%]	CC50 [3] [µg/mL]	Ratio CC50/IC50 [4]	inhibition in vivo at 8 mg/kg [6] [%]	inhibition in vivo at 50 mg/kg [7] [%]	inhibition in vivo at 40 mg/kg [8] [%]	Ratio CC50/IC50 [9]	inhibition [10] [%]
Not Active	–	–	CC(CCn1ccnc1)Oc1ccc([N+](=O)[O-])cc1 (stereo unspecified)	100	24.1 (≈ 92.2 µM)	–	–	–	–	–	–
–	0.47 (≈ 1.36 µM)	–	FC(F)(F)c1ccc(OC(CCn2ccnc2)c2ccccc2)cc1 (stereo unspecified)	100	17.2 (≈ 49.8 µM)	36.68	–	60	–	–	–
–	2.76 (≈ 8.43 µM)	–	O=[N+]([O-])c1ccc(OC(Cn2ccnc2)c2ccccc2)c(F)c1 (stereo unspecified)	94.6	21.2 (≈ 64.9 µM)	7.69	–	–	–	–	–
–	3.82 (≈ 11.8 µM)	–	O=[N+]([O-])c1ccc(OC(CCn2ccnc2)c2ccccc2)cc1 (stereo unspecified)	99	25.1 (≈ 77.6 µM)	6.57	–	–	–	–	–
–	0.48 (≈ 1.48 µM)	–	O=[N+]([O-])c1ccccc1OC(CCn1ccnc1)c1ccccc1 (stereo unspecified)	100	18 (≈ 55.5 µM)	–	–	52	–	–	–
–	3.71 (≈ 12 µM)	–	O=[N+]([O-])c1ccc(OC(Cn2ccnc2)c2ccccc2)cc1 (stereo unspecified)	95.5	25.2 (≈ 81.5 µM)	6.79	–	–	–	–	–
–	5.62 (≈ 16.6 µM)	–	O=[N+]([O-])c1ccc(OC(COc2ccccc2)Cn2ccnc2)cc1 (stereo unspecified)	93.8	28.1 (≈ 82.9 µM)	5	–	–	–	–	–
–	2.83 (≈ 8.29 µM)	–	O=[N+]([O-])c1ccc(OC(CCn2ccnc2)c2ccccc2)c(F)c1 (stereo unspecified)	96.3	25.1 (≈ 73.5 µM)	8.86	–	–	–	–	–
–	2.05 (≈ 6.17 µM)	–	FC(F)(F)c1ccc(OC(Cn2ccnc2)c2ccccc2)cc1 (stereo unspecified)	98.6	28.4 (≈ 85.6 µM)	13.85	–	46	–	–	–
